Experimental data published in ChEMBL document CHEMBL1132453, “Heteroarotinoids inhibit head and neck cancer cell lines in vitro and in vivo through both RAR and RXR retinoic acid receptors” (J Med Chem, 1999).

Legend:
SCC-38 (Homo sapiens) [1] = test: Inhibition of SCC-38 cell proliferation; parameters: concentration or dose not given beside the values
SCC-2 (Homo sapiens) [2] = test: Inhibition of SCC-2 cell proliferation; parameters: concentration or dose not given beside the values
[3] = molecular target: T1, Retinoic acid receptor alpha (Homo sapiens, UniProt P10276); test: Transcriptional activation in CV-1 cells expressing human Retinoic acid receptor RAR alpha; assay type: cell-based
T1 sequence (P10276 whole entry): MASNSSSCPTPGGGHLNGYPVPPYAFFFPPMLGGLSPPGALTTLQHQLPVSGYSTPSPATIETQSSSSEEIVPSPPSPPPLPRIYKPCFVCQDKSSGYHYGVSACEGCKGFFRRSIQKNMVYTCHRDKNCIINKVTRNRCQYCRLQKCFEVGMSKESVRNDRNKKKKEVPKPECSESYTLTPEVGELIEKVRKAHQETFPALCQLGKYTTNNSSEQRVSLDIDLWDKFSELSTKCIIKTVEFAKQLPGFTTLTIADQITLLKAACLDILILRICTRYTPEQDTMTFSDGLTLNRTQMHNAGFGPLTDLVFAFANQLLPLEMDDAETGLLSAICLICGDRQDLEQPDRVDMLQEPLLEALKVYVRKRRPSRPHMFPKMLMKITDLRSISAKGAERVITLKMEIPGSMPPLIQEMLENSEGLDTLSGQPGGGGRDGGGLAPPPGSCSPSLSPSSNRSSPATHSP
Outline: (§1)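 CV-1 cells were plated at 7.5 × 10^4/well and transfected 24 h later (FuGENE6). Each well got a receptor vector (human RARα/β/γ in pECE or mouse RXRα/β/γ in pSG5), a βRARE-tk-CAT reporter and a β-actin-βGal control. After 16-18 h, ligand was added in 10-fold steps from 10^-10 to 10^-5 M (0.01% DMSO) for 24 h. CAT was measured by ELISA and normalised to βGal. Triplicates, repeated at least twice.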

[4] = molecular target: T2, Retinoic acid receptor RXR-beta (Mus musculus, UniProt P28704); test: Transcriptional activation of CV-1 cells expressing murine Retinoid X receptor RXR beta; assay type: cell-based
T2 sequence (P28704 whole entry): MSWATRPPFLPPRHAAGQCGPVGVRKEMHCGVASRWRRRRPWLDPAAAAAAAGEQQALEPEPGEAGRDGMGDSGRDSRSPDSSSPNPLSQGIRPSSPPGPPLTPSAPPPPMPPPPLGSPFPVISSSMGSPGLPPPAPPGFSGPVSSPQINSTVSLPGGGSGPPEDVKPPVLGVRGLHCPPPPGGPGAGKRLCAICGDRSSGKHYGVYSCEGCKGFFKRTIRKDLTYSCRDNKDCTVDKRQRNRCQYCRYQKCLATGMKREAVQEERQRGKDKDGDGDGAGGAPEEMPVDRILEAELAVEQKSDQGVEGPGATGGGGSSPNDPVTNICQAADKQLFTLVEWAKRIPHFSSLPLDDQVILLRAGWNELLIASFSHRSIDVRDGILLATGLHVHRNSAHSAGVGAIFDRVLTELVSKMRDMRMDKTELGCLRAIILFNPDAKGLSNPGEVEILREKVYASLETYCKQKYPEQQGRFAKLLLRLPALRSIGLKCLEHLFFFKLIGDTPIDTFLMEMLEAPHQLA
Outline: as §1

[5] = molecular target: T3, Retinoic acid receptor beta (Homo sapiens, UniProt P10826); test: Transcriptional activation in CV-1 cells expressing human Retinoic acid receptor RAR beta; assay type: cell-based
T3 sequence (P10826 whole entry): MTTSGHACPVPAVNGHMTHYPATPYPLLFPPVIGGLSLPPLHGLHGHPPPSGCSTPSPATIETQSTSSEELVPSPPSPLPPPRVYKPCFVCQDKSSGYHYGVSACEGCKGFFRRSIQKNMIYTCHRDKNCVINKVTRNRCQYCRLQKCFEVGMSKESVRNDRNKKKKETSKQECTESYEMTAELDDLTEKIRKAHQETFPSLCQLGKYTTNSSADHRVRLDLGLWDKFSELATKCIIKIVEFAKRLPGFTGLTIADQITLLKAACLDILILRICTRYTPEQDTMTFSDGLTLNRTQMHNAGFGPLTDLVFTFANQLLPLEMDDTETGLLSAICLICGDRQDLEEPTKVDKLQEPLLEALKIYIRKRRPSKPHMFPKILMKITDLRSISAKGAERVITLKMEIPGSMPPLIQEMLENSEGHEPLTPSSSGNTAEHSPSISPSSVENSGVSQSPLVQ
Outline: as §1

[6] = molecular target: T4, Retinoic acid receptor RXR-gamma (Mus musculus, UniProt P28705); test: Transcriptional activation of CV-1 cells expressing murine Retinoid X receptor RXR gamma; assay type: cell-based
T4 sequence (P28705 whole entry): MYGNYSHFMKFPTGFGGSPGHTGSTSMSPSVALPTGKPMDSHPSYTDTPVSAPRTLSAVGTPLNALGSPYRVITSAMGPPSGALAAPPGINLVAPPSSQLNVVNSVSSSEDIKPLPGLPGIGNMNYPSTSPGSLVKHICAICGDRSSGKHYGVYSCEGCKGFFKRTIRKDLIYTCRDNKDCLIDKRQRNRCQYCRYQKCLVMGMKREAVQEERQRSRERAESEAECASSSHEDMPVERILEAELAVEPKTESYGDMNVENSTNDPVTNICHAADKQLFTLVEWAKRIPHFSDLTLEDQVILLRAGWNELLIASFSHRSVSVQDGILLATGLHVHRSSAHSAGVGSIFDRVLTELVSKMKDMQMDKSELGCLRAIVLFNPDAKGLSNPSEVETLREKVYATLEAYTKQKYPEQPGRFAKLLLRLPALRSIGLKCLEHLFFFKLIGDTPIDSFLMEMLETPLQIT
Outline: as §1

[7] = molecular target: T5, Retinoic acid receptor gamma (Homo sapiens, UniProt P13631); test: Transcriptional activation in CV-1 cells expressing human Retinoic acid receptor RAR gamma; assay type: cell-based
T5 sequence (P13631 whole entry): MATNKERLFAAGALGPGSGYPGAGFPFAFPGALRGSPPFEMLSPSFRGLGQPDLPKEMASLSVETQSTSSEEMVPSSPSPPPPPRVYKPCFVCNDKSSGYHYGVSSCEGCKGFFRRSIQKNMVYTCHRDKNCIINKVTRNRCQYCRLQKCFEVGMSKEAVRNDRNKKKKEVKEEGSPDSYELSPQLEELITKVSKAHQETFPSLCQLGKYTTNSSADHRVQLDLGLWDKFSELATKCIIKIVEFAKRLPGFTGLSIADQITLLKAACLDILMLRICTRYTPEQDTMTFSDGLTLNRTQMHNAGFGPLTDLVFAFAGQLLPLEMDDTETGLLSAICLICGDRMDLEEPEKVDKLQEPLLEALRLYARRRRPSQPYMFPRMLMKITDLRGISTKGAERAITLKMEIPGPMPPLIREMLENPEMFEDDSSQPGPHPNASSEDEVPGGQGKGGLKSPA
Outline: as §1

[8] = molecular target: T6, Retinoic acid receptor RXR-alpha (Mus musculus, UniProt P28700); test: Transcriptional activation of CV-1 cells expressing murine Retinoid X receptor RXR alpha; assay type: cell-based
T6 sequence (P28700 whole entry): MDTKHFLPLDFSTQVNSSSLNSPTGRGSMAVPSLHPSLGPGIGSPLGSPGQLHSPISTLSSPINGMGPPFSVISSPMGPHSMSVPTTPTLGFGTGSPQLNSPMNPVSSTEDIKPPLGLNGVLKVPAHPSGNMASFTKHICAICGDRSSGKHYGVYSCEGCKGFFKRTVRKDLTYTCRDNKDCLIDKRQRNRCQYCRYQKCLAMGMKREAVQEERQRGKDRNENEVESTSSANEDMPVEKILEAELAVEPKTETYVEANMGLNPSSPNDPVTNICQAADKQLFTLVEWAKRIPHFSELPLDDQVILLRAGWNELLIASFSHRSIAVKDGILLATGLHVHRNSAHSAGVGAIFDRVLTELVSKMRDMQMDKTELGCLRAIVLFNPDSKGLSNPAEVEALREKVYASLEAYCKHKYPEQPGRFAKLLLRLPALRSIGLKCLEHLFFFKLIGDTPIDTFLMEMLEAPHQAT
Outline: as §1

SCC-38 (Homo sapiens) [9] = test: Inhibition of SCC-38 cell proliferation
SCC-2 (Homo sapiens) [10] = test: Inhibition of SCC-2 cell proliferation

Row | SMILES | Inhibition (SCC-38 (Homo sapiens) [1]) | Inhibition (SCC-2 (Homo sapiens) [2]) | also measured
1 | CCOC(=O)c1ccc(OC(=O)c2cc3c(cc2OC)C(C)(C)CCC3(C)C)cc1 | 12% | 15% | 
2 | CC(/C=C/C=C(\C)c1ccc2c(c1)C(C)(C)CCS2)=C\C(=O)O | 1% | 2% | 
3 | CC1(C)CCOc2ccc(C(=O)Oc3ccc(/C=N/N=C(/N)S)cc3)cc21 | 18% | 19% | EC50 [3]: > 10000 nM; EC50 [4]: 84 nM; EC50 [5]: > 10000 nM; EC50 [6]: 1900 nM; EC50 [7]: > 10000 nM; EC50 [8]: 294 nM
4 | CC1=C(/C=C/C(C)=C\C=C\C(C)=C\C(=O)O)C(C)(C)CCC1 [ALITRETINOIN] | 10% | 13% | 
5 | CCOC(=O)c1ccc(OC(=O)c2cc3c(cc2OC)C(C)(C)COC3(C)C)cc1 | 6% | 52% | 
6 | CCOC(=O)c1ccc(OC(=O)c2cc3c(cc2C)N(C)CCC3(C)C)cc1 | 7% | 9% | 
7 | COC(=O)c1ccc(C(=O)Oc2c(C)cc3c(c2C)C(C)(C)CC(C)(C)O3)cc1 | 9% | -1% | 
8 | COC(=O)c1ccc(C(=O)Oc2c(C)cc3c(c2C)C(C)(C)C=C(C)O3)cc1 | -8% | 15% | 
9 | CCCCCCCCC1CCc2cc(/C(C)=C/c3ccc(C(=O)OCC)cc3)ccc2S1 (centres undefined) | 17% | 10% | 
10 | CCOC(=O)c1ccc(OC(=O)c2ccc3c(c2)C(C)(C)CCO3)cc1 | 13% | -6% | 
11 | COC(=O)c1ccc(C(=O)Nc2ccc3c(c2)C(C)(C)CC(C)(C)S3)cc1 |  |  | EC50 [3]: 225 nM; EC50 [4]: 1000 nM; Inhibition (SCC-38 (Homo sapiens) [9]): 37%; Inhibition (SCC-2 (Homo sapiens) [10]): 64%; EC50 [5]: 1000 nM; EC50 [6]: 302 nM; EC50 [7]: 152 nM; EC50 [8]: 84 nM
12 | CCOC(=O)c1ccc(OC(=O)c2ccc3c(c2)C(C)(C)CCN3C)cc1 | 13% | 12% | 
13 | C/C(=C\c1ccc(C(=O)O)cc1)c1ccc2c(c1)C(C)(C)CO2 | 1% | 1% | 
14 | CCOC(=O)c1ccc(OC(=O)c2ccc3c(c2)C(C)(C)CCN3C(C)C)cc1 | 15% | 5% | 
15 | COC(=O)c1ccc(N(OC)C(=O)c2ccc3c(c2)C(C)(C)CCO3)cc1 | 17% | 3% | 
16 | CCOC(=O)/C=C(C)/C=C/C=C(\C)c1ccc2c(c1)OCCO2 | -2% | -33% | 
